Test results as given in ChEMBL document CHEMBL1153346, “Structure-activity study of pentamidine analogues as antiprotozoal agents” (J Med Chem, 2009).

Legend:
[1] = tested on: L6; assay: Cytotoxicity against rat L6 cells after 70 hrs by alamar blue assay; assay type: cell-based; details: L6, 70 h
Procedure, shortened: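 L6 rat myoblasts, 4000 per well, in RPMI 1640 with 2 mM L-glutamine, HEPES, NaHCO₃ and 10% FBS. Exposed to serial dilutions (DMSO ≤1%) for 70 h at 37 °C in humidified 5% CO₂. Resazurin then added for 2-3 h; fluorescence read at ex 536/em 588 nm. IC50 from sigmoidal curves; two independent runs in duplicate.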

[2] = tested on: Trypanosoma brucei rhodesiense; assay: Antiprotozoal activity against Trypanosoma brucei rhodesiense STIB900 trypomastigotes after 70 hrs by alamar blue assay; assay type: functional, organism-based
Procedure, shortened: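 Bloodstream forms, 2000 per well, in MEM with Earle's salts plus 0.2 mM 2-mercaptoethanol, 1 mM pyruvate, 0.5 mM hypoxanthine and 15% heat-inactivated horse serum. Exposed to serial dilutions (DMSO ≤1%) for 70 h at 37 °C in 5% CO₂. Resazurin then added for a further 2-6 h. IC50 from sigmoidal curves; two independent runs in duplicate.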

[3] = tested on: Plasmodium falciparum; assay: Antiprotozoal activity after 48 hrs against chloroquine-resistant Plasmodium falciparum K1 infected erythrocytes by [3H]hypoxanthine uptake; assay type: functional, organism-based
Procedure, shortened: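 Erythrocytic stages in infected human red cells (hematocrit 1.25%, parasitemia 0.3%) in supplemented RPMI 1640 with Albumax II. Serial dilutions incubated at 37 °C in 93% N2/4% CO2/3% O2. [3H]-hypoxanthine (0.5 µCi/well) added at 48 h, then 24 h more. Incorporation counted by scintillation. IC50 from sigmoidal curves; two independent runs in duplicate.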

[4] = Selectivity index, ratio of IC50 for rat L6 cells to IC50 for chloroquine-resistant Plasmodium falciparum K1; assay type: toxicity, cell-based; details: read-out: Ratio IC50
Procedure, shortened: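 Ratio of L6 IC50 to K1 IC50. L6 cells: Alamar blue assay after 70 h, 37 °C. K1: [3H]-hypoxanthine incorporation in infected red cells over 48 + 24 h at 37 °C under low O2. IC50s from sigmoidal curves, two independent runs in duplicate.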

[5] = tested on: Leishmania donovani; assay: Antiprotozoal activity against Leishmania donovani MHOM/SD/62/1S-CL2D axenic amastigotes after 72 hrs; assay type: functional, organism-based
Procedure, shortened: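 L. donovani axenic amastigotes, adapted from promastigotes and grown in amastigote medium at 37 °C. 6 × 10⁴ parasites per well with 2-fold compound dilutions (DMSO ≤1%), incubated 72 h at 37 °C in humidified 5% CO₂. Growth read by tetrazolium (CellTiter) absorbance at 490 nm. IC50 from a four-parameter dose-response fit. Average of duplicate determinations.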

[6] = Selectivity index, ratio of IC50 for rat L6 cells to IC50 for Leishmania donovani MHOM/SD/62/1S-CL2D axenic amastigotes; assay type: toxicity, cell-based; details: read-out: Ratio IC50
Procedure, shortened: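 Amastigotes: 6 × 10⁴ parasites/well with 2-fold dilutions, 72 h at 37 °C in 5% CO2. Growth read by tetrazolium CellTiter absorbance at 490 nm; IC50 from a four-parameter dose-response fit.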

[7] = Selectivity index, ratio of IC50 for rat L6 cells to IC50 for Trypanosoma brucei rhodesiense STIB900 trypomastigotes; assay type: toxicity, cell-based; details: read-out: Ratio IC50
Procedure, shortened: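 Ratio of L6 IC50 to STIB900 IC50. L6 cells: 4000/well in RPMI 1640 with 10% FBS, 70 h at 37 °C. Bloodstream forms: 2000/well in supplemented MEM with 15% horse serum, 70 h at 37 °C. Both read by Alamar blue fluorescence; IC50s from sigmoidal curves, two independent runs in duplicate.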

| Compound | IC50 [1] [µM] | IC50 [2] [µM] | IC50 [3] [µM] | selectivity ratio [4] | IC50 [5] [µM] | selectivity ratio [6] | selectivity ratio [7] |
| --- | --- | --- | --- | --- | --- | --- | --- |
| CCOC(=O)c1cc(C2=NCCN2)ccc1OCCCCCOc1ccc(C2=NCCN2)cc1C(=O)OCC | > 138 | > 15.3 | 0.027 | > 5110 | 13.6 | > 10 | – |
| CC(C)NC(=N)c1ccc(OCCCCCOc2ccc(C(=N)NC(C)C)c(O)c2)cc1O | > 156 | 14.7 | 0.581 | > 269 | > 100 | 2 | > 11 |
| CN1CCN=C1c1ccc(OCCCCCOc2ccc(C3=NCCN3C)cc2)cc1 | > 176 | > 19.6 | 1.65 | > 107 | > 100 | 2 | – |
| c1cc(OCCCCOc2cccc(C3=NCCN3)c2)cc(C2=NCCN2)c1 | > 185 | 1.94 | 0.107 | > 1730 | 39.5 | > 5 | > 95 |
| CC(=N)Nc1ccc(OCCCCCOc2ccc(NC(C)=N)cc2)cc1 | > 202 | 3.04 | 0.048 | > 4210 | > 100 | – | > 66 |
| N=C(N)c1ccc(OCCCCOc2ccc(C(=N)N)cc2[N+](=O)[O-])c([N+](=O)[O-])c1 | 42.8 | 0.181 | 0.018 | 2380 | 15.1 | 3 | 236 |
| CC(C)NC(=N)c1ccc(OCCCCCOc2ccc(C(=N)NC(C)C)cc2C(=O)O)c(C(=O)O)c1 | > 144 | > 16 | > 1.6 | – | > 200 | – | – |
| O=C(O)c1cc(C2=NCCN2)ccc1OCCCCCOc1ccc(C2=NCCN2)cc1C(=O)O | > 151 | > 16.8 | > 1.68 | – | > 200 | – | – |
| c1cc(OCCCCCCOc2cccc(C3=NCCN3)c2)cc(C2=NCCN2)c1 | 99 | 0.875 | 0.02 | 4950 | 21.9 | 5 | 113 |
| c1cc(OCCCCCOc2cccc(C3=NCCN3)c2)cc(C2=NCCN2)c1 | 100 | 1.49 | 0.024 | 4170 | 22.4 | 4 | 67 |
| CCOC(=O)c1cc(C(=N)N)ccc1OCCCCCOc1ccc(C(=N)N)cc1C(N)=O | > 165 | 0.011 | 0.014 | > 11800 | 52.1 | > 3 | > 15000 |
| N=C(N)c1ccc(OCCCOc2ccc(C(=N)N)cc2[N+](=O)[O-])c([N+](=O)[O-])c1 | 22.8 | 0.188 | 0.035 | 651 | 30.9 | 0.7 | 121 |
| N=C(N)c1ccc(OCCCCCOc2ccc(C(=N)N)c(O)c2)cc1O | > 195 | 7.96 | 1.29 | > 151 | > 100 | – | > 24 |
| CC(C)NC(=N)c1cccc(OCCCOc2cccc(C(=N)NC(C)C)c2)c1 | > 183 | 0.543 | 0.018 | > 10200 | 16.2 | > 11 | > 337 |
| N=C(N)c1ccc(OCCCCCOc2ccc(/C(N)=N\O)cc2)cc1 | 11.6 | 0.289 | 0.234 | 50 | 55.6 | < 1 | 40 |
| CC(C)NC(=N)c1cccc(OCCCCCOc2cccc(C(=N)NC(C)C)c2)c1 | > 175 | 0.416 | 0.004 | > 43800 | 15.4 | > 11 | > 421 |
| c1cc(-c2nnn[nH]2)ccc1OCCCCCOc1ccc(-c2nnn[nH]2)cc1 | > 229 | > 229 | 8.31 | > 28 | > 100 | 2 | – |
| N=C(N)c1ccc(S(=O)(=O)CCCCCS(=O)(=O)c2ccc(C(=N)N)cc2)cc1 | > 174 | 28.1 | 0.098 | > 1780 | > 100 | 2 | > 6 |
| C[C@@H]1CC[C@H]2[C@@H](C)C(=O)O[C@@H]3O[C@@]4(C)CC[C@@H]1[C@]32OO4 [ARTEMISININ] | – | – | – | 75000 | – | – | – |
| CC(C)NC(=N)c1ccc(OCCCCCOc2ccc(C(=N)NC(C)C)c(F)c2)cc1F | 131 | 0.259 | 0.007 | 18700 | 15 | 9 | 506 |
| c1cc(OCCCOc2cccc(C3=NCCN3)c2)cc(C2=NCCN2)c1 | 43.5 | 4.3 | 5.39 | 8 | 30.8 | 1 | 10 |
| Oc1cc(OCCCCCOc2ccc(C3=NCCN3)c(O)c2)ccc1C1=NCCN1 | > 169 | 3.7 | 0.098 | > 1720 | > 100 | 2 | > 46 |
| CC(C)NC(=N)c1cccc(OCCCCCCOc2cccc(C(=N)NC(C)C)c2)c1 | 107 | 0.258 | 0.006 | 17800 | 11.6 | 9 | 415 |
| CCOC(=O)c1cc(C(=N)N)ccc1OCCCCCOc1ccc(C(=N)N)cc1C(=O)OCC | > 152 | 12.1 | 0.021 | > 7240 | > 50 | – | > 13 |
| N=C(N)c1ccc(OCCCCCOc2ccc(C(=N)N)cc2[N+](=O)[O-])c([N+](=O)[O-])c1 | 37.3 | 0.098 | 0.024 | 1550 | 11.4 | 3 | 381 |
| N=C(N)c1ccc(OCCCOc2ccc(C(=O)O)cc2)cc1 | 167 | > 257 | > 2.8 | < 60 | > 100 | < 2 | < 0.6 |
| N/N=C(\N)c1ccc(OCCCCCOc2ccc(/C(N)=N/N)cc2)cc1 | 139 | 9.67 | 1.41 | 99 | 126 | 1 | 14 |
| CC(C)NC(=N)c1cccc(OCCCCOc2cccc(C(=N)NC(C)C)c2)c1 | > 171 | 0.619 | 0.013 | > 13200 | 19.3 | > 9 | > 276 |
| Nc1cc(C2=NCCN2)ccc1OCCCOc1ccc(C2=NCCN2)cc1N | > 167 | 0.813 | 0.07 | > 2390 | – | – | > 205 |
| N=C(N)c1ccc(OCCCCCOc2ccc(C(=N)N)cc2C(=O)O)c(C(=O)O)c1 | > 165 | > 18.3 | 71.8 | 2 | – | – | – |
